SMILES strings stand for the structures. Values after ≈ are worked out from the molar mass of the structure shown.

We go through three molecules from ChEMBL document CHEMBL5214894, “Biosynthetic Interrogation of Soil Metagenomes Reveals Metamarin, an Uncommon Cyclomarin Congener with Activity against Mycobacterium tuberculosis” (J Nat Prod, 2021).

Assay [1] relates to Mycobacterium tuberculosis. The assay is described as follows: Antimycobacterial activity against multi drug-resistant Mycobacterium tuberculosis 565 assessed as bacterial growth inhibition incubated for 6 days by Alamar blue staining based assay. Type of assay: functional. The conditions noted are these: Mycobacterium tuberculosis, 565, 144 h; time 6 day. Summed up: (§1)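 Strains passaged at 37 °C in 7H9 with OADC, 0.2% glycerol and 0.02% tyloxapol to OD600 0.5–0.7, then diluted to OD600 0.005. Final test range 5 to 0.009 μg/mL. Rifampicin control. Incubated 6 days at 37 °C with 5% CO2. Tween 80 and Alamar Blue then added for 24 h. Absorbance read at 570 nm, normalized to 600 nm.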
Background: Resazurin is reduced to fluorescent resorufin, in cell work by metabolically active cells.

The subject of assay [2] is Mycobacterium tuberculosis. The assay is described as follows: Antimycobacterial activity against multi drug-resistant Mycobacterium tuberculosis 7791 assessed as bacterial growth inhibition incubated for 6 days by Alamar blue staining based assay. Type of assay: functional. The conditions noted are these: Mycobacterium tuberculosis, 7791, 144 h; time 6 day. In short, it runs like this:
as §1

Assay [3] concerns Mycobacterium tuberculosis. Briefly: Antimycobacterial activity against multi drug-resistant Mycobacterium tuberculosis TN800 assessed as bacterial growth inhibition incubated for 6 days by Alamar blue staining based assay. Conditions: TN800, 144 h, time 6 day. The assay is classed as functional. In short, it runs like this:
as §1

The test system of assay [4] is Mycobacterium tuberculosis. The assay is described as follows: Antibacterial activity against Mycobacterium tuberculosis mc2 6206 harboring mLux plasmid infected in mouse J774.A1 cells assessed as inhibition of bacterial cell viability incubated for 72 hrs by multimode microplate reader analysis. The assay is classed as functional, organism-based. Conditions: mc2 6206, J774.A1, 72 h. In short, it runs like this: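 Macrophages at (4–5) × 10^5 cells/mL in DMEM/10% FBS, seeded and left to adhere overnight. Infected at MOI 1:10 with mid-log bacteria for 4 h at 37 °C, 5% CO2. Medium supplemented with pantothenate and leucine, each 50 μg/mL. After PBS washes, compound added at 64 to 0.0004 μg/mL for 72 h. Luminescence read-out. IC50 by nonlinear regression. Triplicate; experiment repeated twice.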

`C=CC(C)(C)n1cc(C(O)C2NC(=O)[C@H](C(C)C)NC(=O)[C@H](CC(C)C)N(C)C(=O)[C@H](C(C)C)NC(=O)C(C(OC)c3ccccc3)NC(=O)[C@H](C(C)C)NC(=O)C(CC(C)CO)N(C)C2=O)c2ccccc21` (stereo partly specified): the MIC in assay [1], in assay [2] and in assay [3] was 0.08 µg/mL (≈ 0.0788 µM) throughout. In assay [4], the IC50 amounted to 0.71 µg/mL (≈ 0.699 µM).

With `CO[C@@H](c1ccccc1)[C@H]1NC(=O)[C@H](C)NC(=O)[C@@H](CC(C)CO)N(C)C(=O)C(C(O)c2cn(C(C)(C)[C@@H]3CO3)c3ccccc23)NC(=O)[C@@H]([C@H](C)C=C(C)C)NC(=O)[C@@H](CC(C)C)N(C)C(=O)[C@@H](C(C)C)NC1=O` (stereo partly specified), the 50% inhibitory concentration (IC50) in assay [4] is 0.48 µg/mL (≈ 0.46 µM).

Turning to `CO[C@H]1/C=C/O[C@@]2(C)Oc3c(C)c(O)c4c(O)c(c(/C=N/N5CCN(C)CC5)c(O)c4c3C2=O)NC(=O)/C(C)=C\C=C\[C@H](C)[C@H](O)[C@@H](C)[C@@H](O)[C@@H](C)[C@H](OC(C)=O)[C@@H]1C` [RIFAMPIN], the IC50 in assay [4] was 0.08 µg/mL (≈ 0.0972 µM).

One may read the MIC as the lowest concentration found to suppress growth. By IC50 is commonly meant the concentration that gives 50% inhibition.
